From ChEMBL document CHEMBL3526062, “Role of human UDP-glucuronosyltransferases in the biotransformation of the triazoloacridinone and imidazoacridinone antitumor agents C-1305 and C-1311: highly selective substrates for UGT1A10” (Drug Metab Dispos, 2012) come the findings set out here.

Holding throughout (format): ADME
Data set [1] concerns CN(C)CCCNc1ccc2nnn3c4ccc(O)cc4c(=O)c1c23. Nature of the data set: (§1) Activity of human recombinant UGT1A10 D396A mutant expressed in baculovirus-infected Sf9 cells assessed as enzyme-mediated glucuronidation after 60 mins by Michaelis-Menten equation in presence of 3 mM UDP-GlcUA. An outline of the steps: (§2)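 Membrane fractions (5 μg) holding wild-type or point-mutant UGT1A10 incubated with increasing substrate concentrations and 3 mM UDP-GlcUA, 60 min, 37°C; products by HPLC. Kinetic constants from curve fits of three determinations; Km in μM, Vmax in nmol/mg protein/min.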

The subject of data set [2] is CCN(CC)CCNc1ccc2ncn3c4ccc(O)cc4c(=O)c1c23. Described as §1. An outline of the steps: as §2
Data set [3] has as its system CN(C)CCCNc1ccc2nnn3c4ccc(O)cc4c(=O)c1c23. Nature of the data set: (§3) Activity of human recombinant UGT1A10 V92A mutant expressed in baculovirus-infected Sf9 cells assessed as enzyme-mediated glucuronidation after 60 mins by Michaelis-Menten equation in presence of 3 mM UDP-GlcUA. An outline of the steps:
as §2

Data set [4] concerns CCN(CC)CCNc1ccc2ncn3c4ccc(O)cc4c(=O)c1c23. The data set is described as §3. An outline of the steps: as §2
Substrate in data set [5]: CCN(CC)CCNc1ccc2ncn3c4ccc(O)cc4c(=O)c1c23
Kind of data set: (§4) Activity of human recombinant UGT1A10 expressed in baculovirus-infected Sf9 cells assessed as enzyme-mediated glucuronidation after 60 mins by Michaelis-Menten equation in presence of 3 mM UDP-GlcUA. An outline of the steps: (§5)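 Recombinant UGT membrane protein (5 μg; His-tagged UGT1A levels normalized by anti-His Western blot) or single-donor microsomes (20 μg) incubated with substrate 5–1000 μM and 3 mM UDP-GlcUA in […] pH 7.4, 5 mM MgCl2, 5 mM saccharolactone, 2% DMSO, 60 min, 37°C. Ethanol stop, centrifuged, HPLC-UV. Initial velocities fitted to Michaelis-Menten, Hill or substrate-inhibition models; three determinations.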

Substrate in data set [6]: CN(C)CCCNc1ccc2nnn3c4ccc(O)cc4c(=O)c1c23
The description is as §4. An outline of the steps: as §5

Substrate in data set [7]: CN(C)CCCNc1ccc2nnn3c4ccc(O)cc4c(=O)c1c23
Nature of the data set: Activity of human recombinant UGT1A7 expressed in baculovirus-infected Sf9 cells assessed as enzyme-mediated glucuronidation after 60 mins by Michaelis-Menten equation in presence of 3 mM UDP-GlcUA.

Substrate in data set [8]: CCN(CC)CCNc1ccc2ncn3c4ccc(O)cc4c(=O)c1c23
Nature of the data set: (§6) Activity of human recombinant UGT1A9 expressed in baculovirus-infected Sf9 cells assessed as enzyme-mediated glucuronidation after 60 mins by Michaelis-Menten equation in presence of 3 mM UDP-GlcUA. An outline of the steps: as §5

Substrate in data set [9]: CN(C)CCCNc1ccc2nnn3c4ccc(O)cc4c(=O)c1c23
Described as §6. An outline of the steps: as §5

Substrate in data set [10]: CCN(CC)CCNc1ccc2ncn3c4ccc(O)cc4c(=O)c1c23
Nature of the data set: (§7) Activity of human recombinant UGT1A1 expressed in baculovirus-infected Sf9 cells assessed as enzyme-mediated glucuronidation after 60 mins by Michaelis-Menten equation in presence of 3 mM UDP-GlcUA. An outline of the steps:
as §5

Substrate in data set [11]: CN(C)CCCNc1ccc2nnn3c4ccc(O)cc4c(=O)c1c23
The data set is described as §7. An outline of the steps:
as §5

With “UDP-glucuronosyltransferase 1A10 (Homo sapiens; D396A)”, in [1], the Michaelis-Menten constant (Km) (usually the substrate concentration at which the rate is half of its maximum) was 47.6 µM and the maximal velocity (Vmax) (in general, the top rate of the reaction or transport when substrate is in excess) stood at 0.00199 µmol/min. In data set [2], the Michaelis constant (Km) was 75.4 µM and the Vmax stood at 0.00078 µmol/min.
For the molecule “UDP-glucuronosyltransferase 1A10 (Homo sapiens; V92A)”, in data set [3], the Km amounted to 64.7 µM and the maximal velocity (Vmax) was determined as 0.00073 µmol/min. Further, in data set [4], the Michaelis constant (Km) came to 40.7 µM and the Vmax amounted to 0.00025 µmol/min.

B1: UDP-glucuronosyltransferase 1A10 (Homo sapiens) (protein)
chain: MARAGWTSPVPLCVCLLLTCGFAEAGKLLVVPMDGSHWFTMQSVVEKLILRGHEVVVVMPEVSWQLERSLNCTVKTYSTSYTLEDQNREFMVFAHAQWKAQAQSIFSLLMSSSSGFLDLFFSHCRSLFNDRKLVEYLKESSFDAVFLDPFDTCGLIVAKYFSLPSVVFTRGIFCHHLEEGAQCPAPLSYVPNDLLGFSDAMTFKERVWNHIVHLEDHLFCQYLFRNALEIASEILQTPVTAYDLYSHTSIWLLRTDFVLDYPKPVMPNMIFIGGINCHQGKPLPMEFEAYINASGEHGIVVFSLGSMVSEIPEKKAMAIADALGKIPQTVLWRYTGTRPSNLANNTILVKWLPQNDLLGHPMTRAFITHAGSHGVYESICNGVPMVMMPLFGDQMDNAKRMETKGAGVTLNVLEMTSEDLENALKAVINDKSYKENIMRLSSLHKDRPVEPLDLAVFWVEFVMRHKGAPHLRPAAHDLTWYQYHSLDVIGFLLAVVLTVAFITFKCCAYGYRKCLGKKGRVKKAHKSKTH
Regarding B1, in data set [5], the Km came out at 70.6 µM and the Vmax was determined as 0.000624 µmol/min. For the same molecule, in data set [6], the Michaelis constant (Km) stood at 94.1 µM and the Vmax was 0.00256 µmol/min.

B2: UDP-glucuronosyltransferase 1A7 (Homo sapiens) (protein)
chain: MARAGWTGLLPLYVCLLLTCGFAKAGKLLVVPMDGSHWFTMQSVVEKLILRGHEVVVVMPEVSWQLGRSLNCTVKTYSTSYTLEDQDREFMVFADARWTAPLRSAFSLLTSSSNGIFDLFFSNCRSLFNDRKLVEYLKESCFDAVFLDPFDACGLIVAKYFSLPSVVFARGIFCHYLEEGAQCPAPLSYVPRLLLGFSDAMTFKERVWNHIMHLEEHLFCPYFFKNVLEIASEILQTPVTAYDLYSHTSIWLLRTDFVLEYPKPVMPNMIFIGGINCHQGKPVPMEFEAYINASGEHGIVVFSLGSMVSEIPEKKAMAIADALGKIPQTVLWRYTGTRPSNLANNTILVKWLPQNDLLGHPMTRAFITHAGSHGVYESICNGVPMVMMPLFGDQMDNAKRMETKGAGVTLNVLEMTSEDLENALKAVINDKSYKENIMRLSSLHKDRPVEPLDLAVFWVEFVMRHKGAPHLRPAAHDLTWYQYHSLDVIGFLLAVVLTVAFITFKCCAYGYRKCLGKKGRVKKAHKSKTH
With B2, in [7], the Michaelis constant (Km) was 29.3 µM and the Vmax worked out at 0.000306 µmol/min.

B3: UDP-glucuronosyltransferase 1A9 (Homo sapiens) (protein)
chain: MACTGWTSPLPLCVCLLLTCGFAEAGKLLVVPMDGSHWFTMRSVVEKLILRGHEVVVVMPEVSWQLGRSLNCTVKTYSTSYTLEDLDREFKAFAHAQWKAQVRSIYSLLMGSYNDIFDLFFSNCRSLFKDKKLVEYLKESSFDAVFLDPFDNCGLIVAKYFSLPSVVFARGILCHYLEEGAQCPAPLSYVPRILLGFSDAMTFKERVRNHIMHLEEHLLCHRFFKNALEIASEILQTPVTEYDLYSHTSIWLLRTDFVLDYPKPVMPNMIFIGGINCHQGKPLPMEFEAYINASGEHGIVVFSLGSMVSEIPEKKAMAIADALGKIPQTVLWRYTGTRPSNLANNTILVKWLPQNDLLGHPMTRAFITHAGSHGVYESICNGVPMVMMPLFGDQMDNAKRMETKGAGVTLNVLEMTSEDLENALKAVINDKSYKENIMRLSSLHKDRPVEPLDLAVFWVEFVMRHKGAPHLRPAAHDLTWYQYHSLDVIGFLLAVVLTVAFITFKCCAYGYRKCLGKKGRVKKAHKSKTH
For the molecule B3, the Km in data set [8] is 63.3 µM; in data set [9], 54.6 µM. For the same molecule, the maximum rate (Vmax) turned out to be 0.000206 µmol/min in [8] and 0.000201 µmol/min in [9].

B4: UDP-glucuronosyltransferase 1A1 (Homo sapiens) (protein)
chain: MAVESQGGRPLVLGLLLCVLGPVVSHAGKILLIPVDGSHWLSMLGAIQQLQQRGHEIVVLAPDASLYIRDGAFYTLKTYPVPFQREDVKESFVSLGHNVFENDSFLQRVIKTYKKIKKDSAMLLSGCSHLLHNKELMASLAESSFDVMLTDPFLPCSPIVAQYLSLPTVFFLHALPCSLEFEATQCPNPFSYVPRPLSSHSDHMTFLQRVKNMLIAFSQNFLCDVVYSPYATLASEFLQREVTVQDLLSSASVWLFRSDFVKDYPRPIMPNMVFVGGINCLHQNPLSQEFEAYINASGEHGIVVFSLGSMVSEIPEKKAMAIADALGKIPQTVLWRYTGTRPSNLANNTILVKWLPQNDLLGHPMTRAFITHAGSHGVYESICNGVPMVMMPLFGDQMDNAKRMETKGAGVTLNVLEMTSEDLENALKAVINDKSYKENIMRLSSLHKDRPVEPLDLAVFWVEFVMRHKGAPHLRPAAHDLTWYQYHSLDVIGFLLAVVLTVAFITFKCCAYGYRKCLGKKGRVKKAHKSKTH
As to B4, in data set [10], the Michaelis constant (Km) came to 28.9 µM and the Vmax came to 0.000115 µmol/min. In addition, in [11], the Michaelis constant (Km) was 149 µM and the maximal velocity (Vmax) was 0.000262 µmol/min.
